Laboratory results as given in PubChem BioAssay AID2648 (Johns Hopkins Ion Channel Center, 2010).
About 1,100 (0.35%) of roughly 310,000 compounds were called active.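 Rule for the calls: active = fluorescence ratio B-score, a plate-corrected score, at least three library SD, with initial intensity B-score within 5 SD; inactive = the rest.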 This excerpt belongs to a sample that is enriched for actives.

These compounds were tested against Potassium voltage-gated channel subfamily KQT member 1 (Homo sapiens) (UniProt P51787) (assay: potentiators or activators of KCNQ1 channel, primary screen, cell-based, thallium flux, high-throughput (AID 2648)). Conditions: CHO-K1 KCNQ1, thallium flux FluxOR fluorescence, at 10 µM; hits give high values.
How it was run: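 Assay system: CHO-K1 cells stably expressing KCNQ1. Medium: assay buffer for compound exposure, DMSO matched across wells. Timing: 37 °C overnight plating, 90-min dark dye load, 20-min compound pretreatment. Signal: kinetic FluxOR fluorescence, 10 s baseline plus 110 s post-stimulus.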

Chain of Potassium voltage-gated channel subfamily KQT member 1 (Homo sapiens) (P51787 whole entry, looked up): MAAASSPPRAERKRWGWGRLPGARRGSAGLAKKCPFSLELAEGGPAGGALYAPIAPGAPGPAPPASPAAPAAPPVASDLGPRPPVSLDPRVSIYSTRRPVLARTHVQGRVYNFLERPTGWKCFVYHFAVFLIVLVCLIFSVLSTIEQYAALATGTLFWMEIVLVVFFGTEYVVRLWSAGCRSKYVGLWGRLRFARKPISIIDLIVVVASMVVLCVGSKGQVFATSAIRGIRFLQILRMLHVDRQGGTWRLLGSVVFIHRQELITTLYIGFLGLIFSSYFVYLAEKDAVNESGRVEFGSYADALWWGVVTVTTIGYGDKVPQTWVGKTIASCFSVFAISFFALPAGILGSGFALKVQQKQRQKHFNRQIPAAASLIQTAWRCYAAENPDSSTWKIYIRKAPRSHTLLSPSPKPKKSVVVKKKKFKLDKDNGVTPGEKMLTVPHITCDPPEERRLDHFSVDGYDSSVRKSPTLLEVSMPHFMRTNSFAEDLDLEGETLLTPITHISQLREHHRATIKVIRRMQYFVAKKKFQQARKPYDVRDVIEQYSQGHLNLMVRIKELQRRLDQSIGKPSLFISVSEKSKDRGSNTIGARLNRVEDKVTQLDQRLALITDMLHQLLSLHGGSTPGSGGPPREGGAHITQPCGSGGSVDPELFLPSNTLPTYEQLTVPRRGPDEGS

B-score, inactive:
COc1ccc(/C=C2\SC(=N)N(c3ccc(F)cc3)C2=O)cc1, C=CCn1c(Cn2nnc3ccccc32)nnc1SCC(=O)N/N=C/c1cc(Br)cc(OC)c1O, Cc1cccc(NC(=O)c2cccnc2Cl)n1, COCCNC(=O)CSc1nc2sccc2c(=O)n1-c1ccccc1, COCCNC(=O)CN1C(=O)CSc2ncccc21, Clc1ccc(C[n+]2cc(-c3ccc(Cl)cc3)n3c2CCC3)cc1, O=C(CCN1C(=O)c2ccccc2C1=O)NCCN1CCOCC1, Cn1nnnc1-c1cc(Cl)cc(Cl)c1, O=C(NNC(=S)NC1CCCCC1)c1ccccc1Cl, Cc1cccc(NC(=O)NC(=S)NC(=O)c2ccccc2)c1, COc1ccc(NC(=O)C(=O)NCC(c2ccco2)N2CCc3ccccc3C2)cc1 (stereo not drawn), O=C(Nc1cccn(Cc2ccccc2Cl)c1=O)NC1CCCCC1, C/C(Cl)=C\Cn1c(Nc2cccc(C)c2)nc2c1c(=O)n(C)c(=O)n2C, CCOC(=O)CN(C(=O)COc1nc(-c2ccccc2)cc(C)c1C#N)c1ccc(F)cc1, Cc1cccc(C(=O)Nc2ccc(C(=O)/C=C/c3cccs3)cc2)c1, O=C1N[C@@H](Cc2ccccc2)C(=O)N2[C@H]1C[C@]1(Br)c3ccccc3N(S(=O)(=O)c3ccccc3)[C@H]21, C/C(=N/NC(=S)Nc1ccccc1)c1ccc2c(c1)OCO2, CN(c1ccccn1)c1ncnc2[nH]ncc12, CCN(CC)CCn1c(=S)[nH]c2ncccc2c1=O

B-score, active:
Cc1ccc(O)c(NC(=S)NC(=O)COc2ccc(Br)cc2)c1 8, Cc1ccc(/C=N/NC(=O)c2cc3ccccc3cc2O)o1 41, COC(=O)c1sccc1NC(=O)CSc1ccccc1NS(=O)(=O)c1cc(Cl)ccc1Cl 12, COc1ccc(/C=C2/S/C(=N/N=C3\CC4CCC3(C)C4(C)C)NC2=O)cc1 (stereo not drawn) 23
